Test results reported in ChEMBL document CHEMBL5038571, “Design and Synthesis of EZH2-Based PROTACs to Degrade the PRC2 Complex for Targeting the Noncatalytic Activity of EZH2” (J Med Chem, 2021).
Active and inactive are the calls of the source. The rule behind the calls is not given here.

What was measured:
[1] = biological target: T1, Protein cereblon/Histone-lysine N-methyltransferase EZH2 (Homo sapiens) (UniProt Q15910+Q96SW2); test: PROTAC activity at CRBN E3 ligase/EZH2 in PRC2 complex in human A2780 cells assessed as reduction in H3K27me3 level at 1 uM incubated for 48 hrs by Western blot analysis; type: cell-based
T1 sequence (Q15910 whole entry, looked up): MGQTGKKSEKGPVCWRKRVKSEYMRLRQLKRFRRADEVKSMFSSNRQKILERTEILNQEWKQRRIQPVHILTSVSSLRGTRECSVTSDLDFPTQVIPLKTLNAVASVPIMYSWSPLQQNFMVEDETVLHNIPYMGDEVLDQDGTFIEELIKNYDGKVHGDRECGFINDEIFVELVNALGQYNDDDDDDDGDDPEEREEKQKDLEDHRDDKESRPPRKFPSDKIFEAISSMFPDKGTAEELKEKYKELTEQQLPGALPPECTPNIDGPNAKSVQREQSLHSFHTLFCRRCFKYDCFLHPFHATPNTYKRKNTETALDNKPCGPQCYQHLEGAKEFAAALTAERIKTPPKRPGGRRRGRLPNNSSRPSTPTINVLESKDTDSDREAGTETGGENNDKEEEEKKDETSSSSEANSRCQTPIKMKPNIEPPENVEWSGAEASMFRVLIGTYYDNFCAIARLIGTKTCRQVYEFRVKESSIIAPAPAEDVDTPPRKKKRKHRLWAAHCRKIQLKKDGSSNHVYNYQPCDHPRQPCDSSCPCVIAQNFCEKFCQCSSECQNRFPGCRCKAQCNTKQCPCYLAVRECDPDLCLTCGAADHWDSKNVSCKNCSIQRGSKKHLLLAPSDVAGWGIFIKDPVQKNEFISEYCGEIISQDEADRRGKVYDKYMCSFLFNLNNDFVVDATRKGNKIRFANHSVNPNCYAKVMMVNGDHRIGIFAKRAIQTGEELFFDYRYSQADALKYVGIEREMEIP
T1 sequence (Q96SW2 whole entry, looked up): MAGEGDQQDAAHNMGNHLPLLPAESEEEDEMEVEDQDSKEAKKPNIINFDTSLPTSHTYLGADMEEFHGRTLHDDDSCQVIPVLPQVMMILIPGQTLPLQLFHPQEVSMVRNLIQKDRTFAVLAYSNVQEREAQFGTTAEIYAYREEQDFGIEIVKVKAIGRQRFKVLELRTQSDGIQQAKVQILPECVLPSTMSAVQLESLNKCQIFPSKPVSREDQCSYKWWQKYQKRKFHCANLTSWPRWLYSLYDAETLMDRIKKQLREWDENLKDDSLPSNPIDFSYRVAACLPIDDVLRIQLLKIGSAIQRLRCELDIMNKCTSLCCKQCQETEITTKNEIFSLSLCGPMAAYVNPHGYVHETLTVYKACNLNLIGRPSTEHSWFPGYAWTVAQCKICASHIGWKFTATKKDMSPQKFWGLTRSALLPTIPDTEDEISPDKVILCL
Procedure, shortened: (§1)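 Cancer cell lines exposed to 1 μM compound for 48 h. Lysates immunoblotted (SDS-PAGE, nitrocellulose, 5% milk block, primary antibody overnight at 4 °C) for EZH2, SUZ12, EED, RbAp48 and H3K27me3. Bands quantified by densitometry and normalized to GAPDH.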

[2] = biological target: T1, Protein cereblon/Histone-lysine N-methyltransferase EZH2 (Homo sapiens); test: PROTAC activity at CRBN E3 ligase/EZH2 in PRC2 complex in human A2780 cells assessed as induction of EED degradation by measuring reduction in EED protein level at 1 uM incubated for 48 hrs by Western blot analysis; type: cell-based; procedure, shortened: as §1
WSUDLCL2 [3] = test: Antiproliferative activity against human WSUDLCL2 cells harboring EZH2-Y641F mutant assessed as inhibition of cell growth at 10 uM incubated for 9 days by optical microscopic analysis; type: functional, cell-based; details: time 9.0 day
Procedure, shortened: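 WSU-DLCL-2 cells seeded at 5 × 10³ per well, incubated 24 h, then exposed to 10 μM compound for 9 days with medium refreshed. Cells photographed and counted on days 1, 3, 5, 7 and 9. Mean SD of three independent experiments, t-test versus DMSO.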

A549 = test: Downregulation of CEP76 mRNA expression in human A549 cells at 10 uM incubated for 48 hrs by qRT-PCR analysis; type: functional, cell-based
Procedure, shortened: (§2)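 Cells treated 48 h. Total RNA extracted with Trizol, reverse-transcribed, and SYBR RT-qPCR run: 95 °C 30 s, then 40 cycles of 95 °C 6 s and 60 °C 20 s. mRNA normalized to the DMSO-treated group. Mean SD of three independent experiments, t-test versus DMSO.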

WSUDLCL2 [4] = test: Effect on Histone H3 methylation in human WSUDLCL2 cells assessed as reduction in H3K4me3 levels at upto 10 uM incubated for 48 hrs by Western blot analysis; type: functional, cell-based; details: dose microM <=10, time 48.0 hrs
Procedure, shortened: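 Lysates run on SDS-PAGE and transferred to nitrocellulose. Membranes blocked with 5% skim milk for 2 h, primary antibody applied overnight at 4 °C, then secondary antibody and chemiluminescent detection of histone H3 methylation marks.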

[5] = biological target: T1, Protein cereblon/Histone-lysine N-methyltransferase EZH2 (Homo sapiens); test: PROTAC activity at CRBN E3 ligase/EZH2 in PRC2 complex in human DU-145 cells assessed as induction of EZH2 degradation by measuring reduction in EZH2 protein level at 1 uM incubated for 48 hrs by Western blot analysis; type: cell-based; procedure, shortened: as §1
NCI-H1299 = test: Antiproliferative activity against human NCI-H1299 cells harboring SWI/SNF mutant assessed as inhibition of cell growth at 10 uM treated for 9 days by optical microscopic analysis; type: functional, cell-based; details: time 9.0 day
Procedure, shortened: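 Cells seeded at 5 × 10³ per well, grown 24 h, then exposed to compound at 10 μM for 9 days with medium refreshed. Cells were photographed and counted on days 1, 3, 5, 7 and 9. For lines 1-2, EZH2-targeting or control shRNA was induced in the cells. Mean SD of three independent experiments; t-test against control.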

[6] = biological target: T1, Protein cereblon/Histone-lysine N-methyltransferase EZH2 (Homo sapiens); test: PROTAC activity at CRBN E3 ligase/EZH2 in PRC2 complex in human DU-145 cells assessed as induction of RbAp48 degradation by measuring reduction in RbAp48 protein level at 1 uM incubated for 48 hrs by Western blot analysis; type: cell-based; procedure, shortened: as §1
[7] = biological target: T1, Protein cereblon/Histone-lysine N-methyltransferase EZH2 (Homo sapiens); test: PROTAC activity at CRBN E3 ligase/EZH2 in PRC2 complex in human WSUDLCL2 cells assessed as reduction in H3K27me3 level at 1 uM incubated for 48 hrs by Western blot analysis relative to control; type: cell-based; parameters: scale not given: the % may be the effect or the level left
Procedure, shortened: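 WSU-DLCL-2 cells treated 48 h (1 μM for the single-concentration screen), lysed; SDS-PAGE, nitrocellulose transfer, 5% milk block, primary antibody 4 °C overnight, chemiluminescence. Bands quantified by densitometry, normalized to GAPDH, expressed relative to DMSO-treated cells; mean ± SD of three independent experiments, t-test.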

Pfeiffer = test: Upregulation of TNFRSF21 mRNA expression in human Pfeiffer cells at 1 uM incubated for 48 hrs by qRT-PCR analysis; type: functional, cell-based
Procedure, shortened: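 WSU-DLCL-2 or Pfeiffer cells treated 48 h. Trizol RNA extraction, reverse transcription, SYBR qPCR (95 °C 30 s; 40 cycles of 95 °C 6 s, 60 °C 20 s). mRNA normalized to DMSO-treated cells; mean ± SD of three independent experiments, t-test.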

MDA-MB-468 = test: Downregulation of CHEK1 mRNA expression in human MDA-MB-468 cells at 10 uM incubated for 48 hrs by qRT-PCR analysis; type: functional, cell-based; procedure, shortened: as §2
[8] = biological target: T1, Protein cereblon/Histone-lysine N-methyltransferase EZH2 (Homo sapiens); test: PROTAC activity at CRBN E3 ligase/EZH2 in PRC2 complex in human WSUDLCL2 cells assessed as induction of EED degradation at 1 uM incubated for 48 hrs by Western blot analysis relative to control; type: cell-based
Procedure, shortened: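 WSU-DLCL-2 cells exposed to 1 μM compound for 48 h, with DMSO-treated cells as control. Bands quantified by densitometry and normalized to GAPDH. Mean SD from three independent experiments, t-test versus DMSO.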

[9] = biological target: T1, Protein cereblon/Histone-lysine N-methyltransferase EZH2 (Homo sapiens); test: PROTAC activity at CRBN E3 ligase/EZH2 in PRC2 complex in human WSUDLCL2 cells assessed as downregulation of RbAp48 expression at 1 uM pretreated with lenalidomide for 4 hrs followed by compound addition and measured after 48 hrs by Western blot analysis; type: cell-based
Procedure, shortened: (§3)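 WSU-DLCL-2 cells pretreated 4 h with the named inhibitor, then compound added and incubated a further 48 h. EZH2, SUZ12, EED and RbAp48 measured by western blot (nitrocellulose transfer, skim-milk block, primary antibody overnight at 4 °C, chemiluminescent detection).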

[10] = biological target: T1, Protein cereblon/Histone-lysine N-methyltransferase EZH2 (Homo sapiens); test: PROTAC activity at CRBN E3 ligase/EZH2 in PRC2 complex in human WSUDLCL2 cells assessed as downregulation of EZH2 expression at 1 uM pretreated with lenalidomide for 4 hrs followed by compound addition and measured after 48 hrs by Western blot analysis; type: cell-based; procedure, shortened: as §3

Activity [1]: Active
Activity [2]: Active
Activity [5]: Active
Activity [6]: Active
Activity [7]: 83%
Activity [8]: 75%
Activity [9]: inactive
Activity [10]: inactive
Structure (SMILES): CCN(c1cc(-c2ccc(CN3CCN(CCCCCCCOc4cccc5c4C(=O)N(C4CCC(=O)NC4=O)C5=O)CC3)cc2)cc(C(=O)NCc2c(C)cc(C)[nH]c2=O)c1C)C1CCOCC1 (centres undefined)
Activity (WSUDLCL2 [3]): Active
Activity (A549): Active
Activity (WSUDLCL2 [4]): inactive
Activity (NCI-H1299): Active
Activity (Pfeiffer): Active
Activity (MDA-MB-468): Active
